The target of series [1] is T1, Interstitial collagenase (Homo sapiens, UniProt P03956).
T1 sequence (P03956 whole entry): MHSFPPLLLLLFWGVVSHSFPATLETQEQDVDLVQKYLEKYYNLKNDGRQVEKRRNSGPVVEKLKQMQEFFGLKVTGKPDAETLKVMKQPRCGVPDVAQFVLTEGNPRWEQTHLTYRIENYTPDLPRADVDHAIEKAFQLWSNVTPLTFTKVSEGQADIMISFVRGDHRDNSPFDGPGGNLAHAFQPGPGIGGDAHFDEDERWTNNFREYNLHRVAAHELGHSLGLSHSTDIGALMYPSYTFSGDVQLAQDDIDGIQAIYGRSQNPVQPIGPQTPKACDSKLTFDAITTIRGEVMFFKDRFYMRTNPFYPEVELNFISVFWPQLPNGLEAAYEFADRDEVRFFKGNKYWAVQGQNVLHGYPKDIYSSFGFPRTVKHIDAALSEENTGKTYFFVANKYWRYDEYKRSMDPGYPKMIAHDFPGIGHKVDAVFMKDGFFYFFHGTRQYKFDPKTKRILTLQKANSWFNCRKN
Put plainly: Inhibition of MMP1.

The target in series [2] is T2, Matrilysin (Homo sapiens, UniProt P09237).
T2 sequence (P09237 whole entry): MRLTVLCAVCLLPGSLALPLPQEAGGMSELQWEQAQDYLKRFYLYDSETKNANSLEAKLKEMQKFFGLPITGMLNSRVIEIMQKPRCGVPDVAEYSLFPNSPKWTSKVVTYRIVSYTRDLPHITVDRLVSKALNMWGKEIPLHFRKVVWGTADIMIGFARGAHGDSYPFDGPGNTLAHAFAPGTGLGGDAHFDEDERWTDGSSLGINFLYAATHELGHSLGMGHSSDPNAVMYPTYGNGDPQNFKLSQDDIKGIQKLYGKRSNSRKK
Put plainly: Inhibition of MMP7.

In series [3] the target is Disintegrin and metalloproteinase domain-containing protein 17 (Homo sapiens, UniProt P78536).
Series [4] addresses Matrix metalloproteinase-14 (Homo sapiens, UniProt P50281). The experiment in a line: Inhibition of MMP14.
The target of series [5] is Stromelysin-2 (Homo sapiens, UniProt P09238). The experiment in a line: Inhibition of MMP10.
For series [6], the target named is Matrix metalloproteinase-9 (Homo sapiens, UniProt P14780). The experiment in a line: Inhibition of MMP9.
Series [7] relates to HEK293. The experiment in a line: Inhibition of beta-amyloid peptide production in HEK293 cell line. It is filed as functional, cell-based. The conditions noted are these: Homo sapiens.
For series [8], the target named is 72 kDa type IV collagenase (Homo sapiens, UniProt P08253). The experiment in a line: Inhibition of MMP2.
The target in series [9] is Collagenase 3 (Homo sapiens, UniProt P45452). Put plainly: Inhibition of MMP13.
Series [10] can be described thus: Half life in Beagle dog at 0.5 mg/kg, po. It is filed as ADME, organism-based, Canis lupus familiaris. Details: dose 0.5 mg/kg, route oral. The conditions noted are these: in vivo. The method in brief:
(§1)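 Beagle dogs were dosed in cassette format with up to nine other compounds. Doses were kept low to limit interactions: 0.25 mg/kg iv and 0.5 or 1.0 mg/kg po. Pharmacokinetic parameters were derived from these dosings.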

The nature of series [11]: Cmax in Beagle dog at 0.5 mg/kg, po. The conditions noted are these: in vivo. Details: dose 0.5 mg/kg, route oral. It is filed as ADME, organism-based, Canis lupus familiaris. Put shortly: as §1
Series [12] is described as follows: Percent of unbound ligand in Beagle dog at 0.5 mg/kg, po. It is filed as ADME, organism-based, Canis lupus familiaris. The arrangement: dose 0.5 mg/kg, route oral. The conditions noted are these: in vivo.
Series [13] relates to Canis familiaris. Put plainly: Volume of distribution in Beagle dog at 0.5 mg/kg, po. It is filed as ADME, organism-based, Canis lupus familiaris. Details: dose 0.5 mg/kg, route oral. The conditions noted are these: in vivo. The method in brief: as §1
A short description of series [14]: Clearance in Beagle dog at 0.5 mg/kg, po. The conditions noted are these: in vivo. It is filed as ADME, organism-based, Canis lupus familiaris. The arrangement: dose 0.5 mg/kg, route oral. Put shortly:
as §1

A short description of series [15]: Oral bioavailability in Beagle dog at 0.5 mg/kg, po. It is filed as ADME, organism-based, Canis lupus familiaris. The conditions noted are these: in vivo. Put shortly:
as §1

Series [16] is described as follows: Inhibition of gamma secretase mediated Notch1 signalling in NIH3T3 cells. It is filed as functional, cell-based. The conditions noted are these: Mus musculus. Put shortly: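 NIH3T3 cells were grown in DMEM with 10% calf serum, penicillin/streptomycin, 2 mM L-glutamine and 1 mM pyruvate. They were transiently batch-transfected for 24 h with mouse Notch-1 ΔE, vector DNA and a CBF1-luciferase reporter (four tandem CBF1 binding elements). Cells were then replated in defined medium with 0.0125% BSA, treated with serial compound dilutions for 20 h, and read by luciferase luminescence.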

Series [17] can be described thus: Solubility at pH 7.4. It is filed as physicochemical. The conditions noted are these: buffer.
The nature of series [18]: Oral bioavailability in Beagle dog at 1 mg/kg, po. The conditions noted are these: in vivo. It is filed as ADME, organism-based, Canis lupus familiaris. The method in brief: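 Beagle dogs given compounds in cassette format with up to nine other compounds. Doses were kept low to limit interactions: 0.25 mg/kg iv, and 0.5 or 1.0 mg/kg po.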
Series [19] can be described thus: Cmax in Beagle dog at 1 mg/kg, po. It is filed as ADME, organism-based, Canis lupus familiaris. The conditions noted are these: in vivo. Details: dose 1 mg/kg, route oral. Put shortly:
as §1

Series [20] can be described thus: Clearance in Beagle dog at 1 mg/kg, po. It is filed as ADME, organism-based, Canis lupus familiaris. Details: dose 1 mg/kg, route oral. The conditions noted are these: in vivo. Put shortly: as §1
The nature of series [21]: Half life in Beagle dog at 1 mg/kg, po. Details: dose 1 mg/kg, route oral. It is filed as ADME, organism-based, Canis lupus familiaris. The conditions noted are these: in vivo. Put shortly:
as §1

Series [22] deals with Canis familiaris. Put plainly: Volume of distribution in Beagle dog at 1 mg/kg, po. It is filed as ADME, organism-based, Canis lupus familiaris. The arrangement: dose 1 mg/kg, route oral. The conditions noted are these: in vivo. Put shortly:
as §1

In brackets after ≈: the same amount, converted by molar mass.

As usually defined, the Ki is the dissociation constant of the complex between target and ligand, obtained from inhibition or displacement. Broadly, the IC50 is the concentration that inhibits the measured activity by half. Read a low IC50 as greater potency in that assay. In general, half-life refers to how long it takes for the measured level to halve. The Cmax is the highest concentration seen after dosing. For orientation: fraction unbound means free concentration divided by total concentration. One may read the CL/F as the apparent clearance, not corrected for the fraction that reaches the circulation. The term bioavailability denotes the share of a dose that reaches the circulation, judged against a reference dose that is usually intravenous. Read a high bioavailability as good availability. As a reminder, the solubility is how much of the substance goes into solution per volume. Lower therefore signals a poorly soluble substance.

Disintegrin and metalloproteinase domain-containing protein 17, sequence (P78536 whole entry, the tested form may be a part): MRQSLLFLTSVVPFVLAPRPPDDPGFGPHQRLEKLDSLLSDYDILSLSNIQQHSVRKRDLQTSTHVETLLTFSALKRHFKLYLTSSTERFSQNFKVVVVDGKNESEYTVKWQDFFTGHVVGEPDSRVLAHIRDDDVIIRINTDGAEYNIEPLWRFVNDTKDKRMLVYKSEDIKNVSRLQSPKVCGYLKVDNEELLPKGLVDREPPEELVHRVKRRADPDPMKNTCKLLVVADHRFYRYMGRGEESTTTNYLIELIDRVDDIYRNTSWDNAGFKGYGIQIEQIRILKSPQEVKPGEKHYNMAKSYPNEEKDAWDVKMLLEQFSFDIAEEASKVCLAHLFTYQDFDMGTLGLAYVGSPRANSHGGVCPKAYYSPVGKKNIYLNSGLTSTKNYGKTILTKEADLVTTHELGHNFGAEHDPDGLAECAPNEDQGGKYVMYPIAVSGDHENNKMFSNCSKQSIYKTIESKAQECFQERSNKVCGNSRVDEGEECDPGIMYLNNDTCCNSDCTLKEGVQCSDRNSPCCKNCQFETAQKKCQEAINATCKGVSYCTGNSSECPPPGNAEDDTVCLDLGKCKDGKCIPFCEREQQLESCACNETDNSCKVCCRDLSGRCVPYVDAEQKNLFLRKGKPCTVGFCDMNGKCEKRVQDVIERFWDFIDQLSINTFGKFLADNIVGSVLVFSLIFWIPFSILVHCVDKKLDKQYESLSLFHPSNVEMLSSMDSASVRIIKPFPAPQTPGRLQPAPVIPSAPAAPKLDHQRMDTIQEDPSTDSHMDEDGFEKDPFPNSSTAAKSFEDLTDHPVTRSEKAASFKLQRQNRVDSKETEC
72 kDa type IV collagenase, sequence (P08253 whole entry): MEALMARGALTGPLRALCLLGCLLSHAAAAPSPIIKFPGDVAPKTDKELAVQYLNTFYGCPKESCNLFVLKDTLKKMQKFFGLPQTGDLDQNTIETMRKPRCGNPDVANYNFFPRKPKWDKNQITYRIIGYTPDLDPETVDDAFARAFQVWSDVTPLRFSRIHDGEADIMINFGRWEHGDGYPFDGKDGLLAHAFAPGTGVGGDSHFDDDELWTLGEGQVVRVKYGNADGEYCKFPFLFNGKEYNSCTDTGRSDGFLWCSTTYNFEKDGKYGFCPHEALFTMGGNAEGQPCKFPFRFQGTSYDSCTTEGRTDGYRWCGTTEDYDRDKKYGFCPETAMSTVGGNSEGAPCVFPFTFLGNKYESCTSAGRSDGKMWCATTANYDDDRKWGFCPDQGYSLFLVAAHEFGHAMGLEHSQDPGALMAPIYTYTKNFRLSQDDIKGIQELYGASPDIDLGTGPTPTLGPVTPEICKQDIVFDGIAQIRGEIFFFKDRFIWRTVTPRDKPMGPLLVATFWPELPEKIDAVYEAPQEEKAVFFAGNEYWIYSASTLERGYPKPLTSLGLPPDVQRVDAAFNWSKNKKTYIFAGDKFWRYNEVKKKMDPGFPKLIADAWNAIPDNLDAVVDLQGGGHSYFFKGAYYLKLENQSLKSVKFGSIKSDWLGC
Matrix metalloproteinase-9, sequence (P14780 whole entry): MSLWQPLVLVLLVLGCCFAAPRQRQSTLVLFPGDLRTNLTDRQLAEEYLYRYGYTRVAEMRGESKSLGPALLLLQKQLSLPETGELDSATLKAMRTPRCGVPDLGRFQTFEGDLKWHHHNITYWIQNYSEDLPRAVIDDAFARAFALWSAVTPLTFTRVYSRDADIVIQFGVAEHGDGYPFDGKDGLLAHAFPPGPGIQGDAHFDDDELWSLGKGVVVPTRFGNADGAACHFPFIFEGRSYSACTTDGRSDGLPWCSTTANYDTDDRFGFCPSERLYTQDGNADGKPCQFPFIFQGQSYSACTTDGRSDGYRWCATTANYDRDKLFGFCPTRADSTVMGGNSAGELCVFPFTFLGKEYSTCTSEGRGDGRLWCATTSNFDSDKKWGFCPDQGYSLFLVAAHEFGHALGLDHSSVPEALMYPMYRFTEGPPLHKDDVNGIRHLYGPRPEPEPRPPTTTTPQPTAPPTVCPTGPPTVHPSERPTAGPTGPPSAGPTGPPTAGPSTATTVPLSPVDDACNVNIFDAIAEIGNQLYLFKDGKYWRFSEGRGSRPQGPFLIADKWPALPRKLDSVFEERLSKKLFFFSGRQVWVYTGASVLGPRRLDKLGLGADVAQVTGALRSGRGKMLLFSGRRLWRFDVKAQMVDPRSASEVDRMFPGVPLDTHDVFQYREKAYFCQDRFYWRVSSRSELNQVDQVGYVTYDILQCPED
Stromelysin-2, sequence (P09238 whole entry): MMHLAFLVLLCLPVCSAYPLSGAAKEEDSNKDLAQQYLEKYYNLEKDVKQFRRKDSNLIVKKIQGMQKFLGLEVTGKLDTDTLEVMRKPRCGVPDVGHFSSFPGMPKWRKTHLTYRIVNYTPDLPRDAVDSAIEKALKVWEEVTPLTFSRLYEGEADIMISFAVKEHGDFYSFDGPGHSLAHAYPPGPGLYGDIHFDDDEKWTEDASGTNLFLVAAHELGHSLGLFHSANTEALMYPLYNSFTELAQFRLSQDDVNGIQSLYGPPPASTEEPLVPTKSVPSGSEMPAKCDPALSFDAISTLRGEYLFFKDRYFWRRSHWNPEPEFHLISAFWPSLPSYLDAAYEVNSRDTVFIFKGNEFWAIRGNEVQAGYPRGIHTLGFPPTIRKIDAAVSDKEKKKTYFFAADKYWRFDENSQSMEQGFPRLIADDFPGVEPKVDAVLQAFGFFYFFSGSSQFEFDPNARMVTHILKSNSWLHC

On to `CCC[C@H](C(=O)NO)[C@@H](CC(C)C)C(=O)N[C@H]1CCCCN(Cc2cccc(Oc3ccccc3)c2)C1=O`, for which the Ki in series [1] came out at 21 nM; in series [2] it was 660 nM; in series [3] it was 4 nM; in series [4], 1200 nM; in series [5], 190 nM; in [6], 5 nM. Further, the Ki in [8] amounted to 7 nM; in series [9], 10 nM. In [7], this compound returned an IC50 of 500 nM.
`CCC[C@H](C(N)=O)[C@@H](CC(C)C)C(=O)N[C@H]1CCCCN(Cc2cccc(Nc3ccccc3)c2)C1=O` had a half-life in series [10] of 1 h. Besides, the Cmax in series [11] amounted to 17 nM. In addition, the fraction unbound in series [12] came to 0.015. Moreover, the Vss in [13] stood at 0.4 L/kg. The CL/F in series [14] was 10 mL/min/kg. This compound gave a bioavailability in series [15] of 3%. For the same compound, the IC50 in series [16] turned out to be 64 nM.
In series [17], `CCC[C@H](C(N)=O)[C@@H](CC(C)C)C(=O)N[C@H]1CCCCN(Cc2cccc(Oc3ccccc3)c2)C1=O` registered a solubility of 1 µg/mL (≈ 1.97 µM). This compound gave a half-life in [10] of 0.5 h. The Cmax in series [11] turned out to be 25 nM. The compound further displayed a free fraction (fraction unbound) in [12] of 0.004. Besides, the IC50 came out at 50 nM in series [7] and 82 nM in [16]. This compound showed a Vss in series [13] of 1.3 L/kg. Moreover, in series [14], the CL/F is 31.7 mL/min/kg. This compound came in with a bioavailability in [15] of 8%.
Compound `CCCC(C(N)=O)C(CC(C)C)C(=O)N[C@H]1CCCCN(Cc2cccc(-c3ccc(Cl)cc3Cl)c2)C1=O` (single isomer, unassigned) displayed an IC50 in series [7] of 14 nM.
The compound `CCCC(C(=O)NO)C(CC(C)C)C(=O)N[C@H]1CCCCN(Cc2cccc(-c3ccccc3OC)c2)C1=O` (single isomer, unassigned) yielded an IC50 in series [7] of 300 nM.
In series [18], `CCCC(C(N)=O)C(CC(C)C)C(=O)N[C@H]1CCCCN(Cc2cccc(-c3ccc(F)c(Cl)c3)c2)C1=O` (single isomer, unassigned) came in with a bioavailability of 25%. Moreover, the Cmax in [19] is 116 nM. The compound further registered a solubility in [17] of 0.1 µg/mL (≈ 0.184 µM). This compound also gave a CL/F in series [20] of 6.67 mL/min/kg. The compound further gave a half-life in series [21] of 1.3 h. Also, in series [22], the Vss came out at 0.8 L/kg. The IC50 was determined as 17 nM in series [7] and 18 nM in series [16].
In the case of `CCCC(C(N)=O)C(CC(C)C)C(=O)N[C@H]1CCCCN(Cc2cccc(-c3ccccc3OC)c2)C1=O` (single isomer, unassigned), the IC50 in series [7] turned out to be 30 nM.
In turn, `CCCC(C(=O)NO)C(CC(C)C)C(=O)N[C@H]1CCCCN(Cc2cccc(-c3cccc(F)c3)c2)C1=O` (single isomer, unassigned) gave an IC50 in [7] of 180 nM.
Turning to `CCCC(C(N)=O)C(CC(C)C)C(=O)N[C@H]1CCCCN(Cc2cccc(-c3cccc(OC)c3)c2)C1=O` (single isomer, unassigned), half-maximal inhibition in series [7] (IC50) was put at 150 nM.
`CCCC(C(N)=O)C(CC(C)C)C(=O)N[C@H]1CCCCN(Cc2cccc(-c3ccc(OC)cc3)c2)C1=O` (single isomer, unassigned): inhibition in series [7] was half-maximal at 8 nM (IC50).
With `CCCC(C(N)=O)C(CC(C)C)C(=O)N[C@H]1CCCCN(Cc2cccc(-c3ccc(F)cc3)c2)C1=O` (single isomer, unassigned), the IC50 in series [7] amounted to 191 nM.
In series [7], `CCCC(C(N)=O)C(CC(C)C)C(=O)N[C@H]1CCCCN(Cc2ccc(-c3ccc(C(F)(F)F)cc3)cc2)C1=O` (single isomer, unassigned) came in with an IC50 of 90 nM.
Same read-out and setting: then `CCCC(C(=O)NO)C(CC(C)C)C(=O)N[C@H]1CCCCN(Cc2cccc(-c3cccc(NC(C)=O)c3)c2)C1=O` (single isomer, unassigned), with above 10000 nM; and `CCCC(C(N)=O)C(CC(C)C)C(=O)N[C@H]1CCCCN(Cc2cccc(-c3cccc(F)c3)c2)C1=O` (single isomer, unassigned), with 300 nM; and `CCCC(C(=O)NO)C(CC(C)C)C(=O)N[C@H]1CCCCN(Cc2cccc(-c3ccccc3-c3cccc4ccccc34)c2)C1=O` (single isomer, unassigned), with 250 nM.
Still for that read-out and setting: in the case of `CCCC(C(N)=O)C(CC(C)C)C(=O)N[C@H]1CCCCN(Cc2cccc(-c3ccc(C)cc3)c2)C1=O` (single isomer, unassigned) it was 40 nM.
Still for that read-out and setting: in the case of `CCCC(C(N)=O)C(CC(C)C)C(=O)N[C@H]1CCCCN(Cc2cccc(-c3ccc(C(F)(F)F)cc3)c2)C1=O` (single isomer, unassigned) it was 10 nM.

For the origin of these results see ChEMBL document CHEMBL1147000, “Synthesis and evaluation of succinoyl-caprolactam gamma-secretase inhibitors” (Bioorg Med Chem Lett, 2006).
